Measurements as given in ChEMBL document CHEMBL3244005, “Troponoids. 3. Synthesis and antiallergy activity of N-troponyloxamic acid esters” (J Med Chem, 1979).

Experiments:
[1] = system: Rattus norvegicus; experiment: Antiallergic activity in Sprague-Dawley CD rat assessed as inhibition of passive anaphylaxis-induced hind paw edema at 100 mg/kg, po relative to control; type: functional; settings: for inhibition in vivo at 100 mg/kg: Rattus norvegicus, Sprague-Dawley CD, po
Outline: (§1)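 Passive anaphylaxis (reaginic antibody) induced in rat hind paw: serum with reaginic antibody injected into left hind paw; antigen given intravenously 24 h later. Paw volume measured by mercury displacement; activity read as inhibition of paw edema versus controls. Test compounds given ip or po. Inhibition of 35% or more considered significant by Student's t test (p < 0.05).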

[2] = system: Rattus norvegicus; experiment: Antiallergic activity in Sprague-Dawley CD rat assessed as inhibition of passive anaphylaxis-induced hind paw edema at 30 mg/kg, ip relative to control; type: functional; settings: route intraperitoneal; for inhibition in vivo at 30 mg/kg: Rattus norvegicus, Sprague-Dawley CD, ip; outline: as §1
[3] = system: Rattus norvegicus; experiment: Antiallergic activity in Sprague-Dawley CD rat assessed as inhibition of passive anaphylaxis-induced hind paw edema at 30 mg/kg, po relative to control; type: functional; settings: for inhibition in vivo at 30 mg/kg: Rattus norvegicus, Sprague-Dawley CD, po; outline: as §1
[4] = system: Rattus norvegicus; experiment: Antiallergic activity in Sprague-Dawley CD rat assessed as inhibition of passive anaphylaxis-induced hind paw edema at 10 mg/kg, ip relative to control; type: functional; settings: route intraperitoneal; for inhibition in vivo at 10 mg/kg: Rattus norvegicus, Sprague-Dawley CD, ip; outline: as §1
[5] = Inhibition of beef heart PDE assessed as cyclic AMP level; parameters: species or system Bos taurus
Outline: (§2)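 PDE from beef heart or guinea pig lung assayed by earlier-described methods; protein measured by Lowry method. IC50 taken from a plot of percent inhibition vs log inhibitor concentration, as the concentration giving 50% reduction in reaction velocity relative to uninhibited controls.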

[6] = Inhibition of guinea pig lung PDE assessed as cyclic AMP level; parameters: species or system Cavia porcellus; outline: as §2
[7] = system: Rattus norvegicus; experiment: Antiallergic activity in Sprague-Dawley CD rat assessed as inhibition of passive anaphylaxis-induced hind paw edema at 5 mg/kg, ip relative to control; type: functional; settings: route intraperitoneal; outline: as §1
[8] = system: Rattus norvegicus; experiment: Antiallergic activity in Sprague-Dawley CD rat passive anaphylaxis model assessed as hind paw edema volume at 30 mg/kg, po relative to control; type: functional; outline: as §1
[9] = system: Rattus norvegicus; experiment: Antiallergic activity in Sprague-Dawley CD rat assessed as inhibition of passive anaphylaxis-induced hind paw edema at 3 mg/kg, po relative to control; type: functional; settings: for inhibition in vivo at 3 mg/kg: Rattus norvegicus, Sprague-Dawley CD, po; outline: as §1
[10] = system: Rattus norvegicus; experiment: Antiallergic activity in Sprague-Dawley CD rat passive anaphylaxis model assessed as hind paw edema volume at 2 mg/kg, ip relative to control; type: functional; settings: route intraperitoneal; outline: as §1
[11] = system: Rattus norvegicus; experiment: Antiallergic activity in Sprague-Dawley CD rat passive anaphylaxis model assessed as hind paw edema volume at 10 mg/kg, ip relative to control; type: functional; settings: route intraperitoneal; outline: as §1
[12] = system: Rattus norvegicus; experiment: Antiallergic activity in Sprague-Dawley CD rat assessed as inhibition of passive anaphylaxis-induced hind paw edema at 10 mg/kg, po relative to control; type: functional; settings: for inhibition in vivo at 10 mg/kg: Rattus norvegicus, Sprague-Dawley CD, po; outline: as §1
[13] = system: Rattus norvegicus; experiment: Antiallergic activity in Sprague-Dawley CD rat passive anaphylaxis model assessed as hind paw edema volume at 3 mg/kg, po relative to control; type: functional; outline: as §1
[14] = system: Rattus norvegicus; experiment: Antiallergic activity in Sprague-Dawley CD rat assessed as inhibition of passive anaphylaxis-induced hind paw edema at 2 mg/kg, ip relative to control; type: functional; settings: route intraperitoneal; outline: as §1
[15] = system: Rattus norvegicus; experiment: Antiallergic activity in Sprague-Dawley CD rat passive anaphylaxis model assessed as hind paw edema volume at 10 mg/kg, po relative to control; type: functional; outline: as §1
[16] = system: Rattus norvegicus; experiment: Antiallergic activity in Sprague-Dawley CD rat passive anaphylaxis model assessed as hind paw edema volume at 5 mg/kg, ip relative to control; type: functional; settings: route intraperitoneal; outline: as §1
[17] = species on record: Cavia porcellus; experiment: Stimulation of guinea pig lung adenylate cyclase activity at 1 x 10^-4 M after 15 mins relative to control
[18] = system: Serum; experiment: Drug metabolism in serum of Sprague-Dawley CD rat passive anaphylaxis model at 0.23 mmol/kg, iv; type: ADME, cell-free
Outline: (§3)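 Rats given an iv bolus of 0.23 mmol/kg. Serum separated by centrifugation and stored frozen. Drug-derived material in serum quantified over time by UV measurement of 2-aminotropone. For 14C-labelled ester (label in ethyl group or oxalyl carbonyls), radioactivity counted in 0.2 mL serum after tissue-solubiliser digestion and scintillation fluid addition.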

[19] = system: Rattus norvegicus; experiment: Antiallergic activity in Sprague-Dawley CD rat assessed as inhibition of passive anaphylaxis-induced hind paw edema at 1 mg/kg, ip relative to control; type: functional; settings: route intraperitoneal; outline: as §1
[20] = system: Rattus norvegicus; experiment: Antiallergic activity in Sprague-Dawley CD rat passive anaphylaxis model assessed as hind paw edema volume at 1 mg/kg, ip relative to control; type: functional; settings: route intraperitoneal; outline: as §1
[21] = system: Rattus norvegicus; experiment: Antiallergic activity in Sprague-Dawley CD rat passive anaphylaxis model assessed as hind paw edema volume at 3 mg/kg, ip relative to control; type: functional; settings: route intraperitoneal; outline: as §1
[22] = system: Rattus norvegicus; experiment: Antiallergic activity in Sprague-Dawley CD rat assessed as inhibition of passive anaphylaxis-induced hind paw edema at 3 mg/kg, ip relative to control; type: functional; parameters: Activity: scale not given: the % may be the effect or the level left; settings: route intraperitoneal; for inhibition in vivo at 3 mg/kg: Rattus norvegicus, Sprague-Dawley CD, ip; outline: as §1
[23] = system: Rattus norvegicus; experiment: Drug metabolism in po dosed Sprague-Dawley CD rat passive anaphylaxis model assessed as 2-aminotropone level; type: ADME, organism-based; settings: in vivo
[24] = species on record: Cavia porcellus; experiment: Stimulation of guinea pig lung adenylate cyclase activity at 1 x 10^-3 M after 15 mins relative to control
Outline: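 Guinea pig lung adenyl cyclase preparation, chosen because it carries negligible cyclic nucleotide phosphodiesterase activity. Enzyme activity was read as cyclic AMP formation in the presence of test agent and compared with untreated control.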

[25] = system: Blood; experiment: Drug metabolism in blood of Sprague-Dawley CD rat passive anaphylaxis model at 0.23 mmol/kg, iv; type: ADME, tissue-based; outline: as §3
[26] = species on record: Cavia porcellus; experiment: Stimulation of guinea pig lung adenylate cyclase activity at 1 x 10^-5 M after 15 mins relative to control
[27] = system: Serum; experiment: Drug metabolism in serum of Sprague-Dawley CD rat passive anaphylaxis model assessed as 2-[(Carboxycarbonyl)amino]-2,4,6-cycloheptatrien-l-one level at 0.23 mmol/kg, iv; type: ADME, cell-free; outline: as §3
[28] = system: Serum; experiment: Drug metabolism in serum of Sprague-Dawley CD rat passive anaphylaxis model assessed as 2-aminotropone level at 0.23 mmol/kg, iv; type: ADME, cell-free; outline: as §3

Compound | inhibition in vivo at 100 mg/kg [1] [%] | inhibition in vivo at 30 mg/kg [2] [%] | inhibition in vivo at 30 mg/kg [3] [%] | inhibition in vivo at 10 mg/kg [4] [%] | also measured
CCOC(=O)C(=O)Nc1ccccc(N(C)S(=O)(=O)c2ccc(C)cc2)c1=O | 0 | 32 | 3 |  | 
NNC(=O)C(=O)Nc1cccccc1=O | 78 | 78 | 41 | 64 | 
CCOC(=O)C(=O)Nc1ccc(O)c(=O)cc1 |  | 10 |  |  | 
CCCCCOC(=O)C(=O)Nc1cccccc1=O |  | 57 | 12 | 61 | 
O=C([O-])C(=O)Nc1cccccc1=O.[K+] |  |  |  |  | IC50 [5]: 5100 µM; IC50 [6]: 5000 µM; inhibition (INH) [1]: 68%; inhibition (INH) [2]: 75%; inhibition in vivo at 5 mg/kg [7]: 46%; inhibition (INH) [4]: 70%; Activity [8]: 0.44 mL; inhibition (INH) [9]: 35%; inhibition (INH) [3]: 53%; Activity [10]: 0.69 mL; Activity [11]: 0.36 mL; inhibition (INH) [12]: 31%; Activity [13]: 0.61 mL; inhibition in vivo at 2 mg/kg [14]: 46%; Activity [15]: 0.66 mL; Activity [16]: 0.69 mL
CCOC(=O)C(=O)Nc1ccccc(OC)c1=O | 56 | 52 | 59 | 24 | 
CCOC(=O)C(=O)Nc1ccccc(C)c1=O | 34 | 60 | 6 | 40 | 
CCOC(=O)C(=O)Nc1ccccc(N(C)C(=O)C(=O)OCC)c1=O | 0 | 51 | 6 | 26 | 
CNC[C@H](O)c1ccc(O)c(O)c1 |  |  |  |  | Activity [17]: 84%
CCOC(=O)C(=O)Nc1c(C)ccccc1=O | 37 | 47 | 4 |  | 
Nc1cccccc1=O |  |  |  |  | Drug metabolism [18]: metabolite_detected
CCOC(=O)C(=O)Nc1c(Oc2ccccc2)ccccc1=O | 20 | 0 |  |  | 
O=C(O)C(=O)Nc1cccccc1=O [listing 1 of 2 here] |  |  |  |  | Activity [17]: 2%
CCOC(=O)C(=O)Nc1ccccc(O)c1=O | 0 | 61 |  | 5 | 
O=C(O)COC(=O)C(=O)Nc1cccccc1=O | 50 | 93 | 45 | 66 | 
CCOC(=O)C(=O)Nc1ccccc(NC)c1=O |  | 83 | 0 | 73 | 
CCOC(=O)C(=O)Nc1cc(OC)cccc1=O | 53 | 8 | 31 |  | 
CCOC(=O)C(=O)Nc1ccc(Cl)ccc1=O | 25 | 27 |  |  | 

Compound | inhibition in vivo at 100 mg/kg [1] [%] | inhibition in vivo at 30 mg/kg [2] [%] | inhibition in vivo at 30 mg/kg [3] [%] | inhibition in vivo at 10 mg/kg [4] [%] | also measured
CCOC(=O)C(=O)Nc1ccccc(Br)c1=O | 0 | 52 |  |  | 
O=C(O)c1cc(=O)c2c(OCC(O)COc3cccc4oc(C(=O)O)cc(=O)c34)cccc2o1 [CROMOLYN SODIUM] |  | 77 |  | 62 | 
COc1cccc2c(=O)c(CO)coc12 | 83 | 98 | 53 | 70 | inhibition in vivo at 1 mg/kg [19]: 14%; Activity [8]: 0.63 mL; inhibition in vivo at 3 mg/kg [9]: 15%; Activity [20]: 1 mL; Activity [11]: 0.32 mL; inhibition in vivo at 10 mg/kg [12]: 44%; Activity [13]: 1.13 mL; Activity [21]: 0.68 mL; Activity [15]: 0.74 mL; inhibition in vivo at 3 mg/kg [22]: 39%
CC(C)(C)OC(=O)C(=O)Nc1cccccc1=O | 82 | 79 | 47 |  | 
O=C(Nc1cccccc1=O)C(=O)Oc1ccccc1 | 71 | 73 | 31 | 68 | 
Cn1c(=O)c2nc[nH]c2n(C)c1=O [THEOPHYLLINE] |  |  |  |  | IC50 [5]: 515 µM; IC50 [6]: 1480 µM
NC(CO)(CO)CO.O=C(O)C(=O)Nc1cccccc1=O |  |  |  |  | inhibition (INH) [1]: 73%; Activity [8]: 0.64 mL; inhibition (INH) [9]: 13%; inhibition (INH) [3]: 32%; inhibition (INH) [12]: 7%; Activity [13]: 0.83 mL; Activity [15]: 0.88 mL
O=C(O)C(=O)Nc1cccccc1=O [listing 2 of 2 here] | 62 | 77 |  | 89 | IC50 [5]: 4330 µM; Drug metabolism [23]: metabolite_detected; Activity [8]: 0.88 mL; inhibition (INH) [3]: 38%; Activity [11]: 0.12 mL; inhibition (INH) [12]: 38%; Activity [21]: 0.75 mL; Activity [15]: 1.11 mL; Activity [22]: 35%
COC(=O)C(=O)Nc1ccc(OC)c(=O)cc1 |  | 36 |  |  | 
CCOC(=O)C(=O)Nc1ccccc(Oc2ccccc2)c1=O | 9 | 16 |  |  | 
CCOC(=O)C(=O)Nc1cccc(OC)cc1=O | 48 | 67 | 45 | 73 | 
CCOC(=O)C(=O)Nc1ccc(NC(=O)C(=O)OCC)c(=O)cc1 | 76 | 84 | 61 | 93 | 
CCOC(=O)COC(=O)C(=O)Nc1cccccc1=O | 64 |  | 31 | 69 | 
CC(C)OC(=O)C(=O)Nc1cccccc1=O | 72 | 96 | 63 | 76 | 
Cn1c(=O)c2[nH]cnc2n(C)c1=O |  |  |  |  | Activity [24]: 5%
CCOC(=O)C(=O)Nc1cccccc1=O | 91 | 84 | 79 | 80 | inhibition in vivo at 1 mg/kg [19]: 16%; IC50 [5]: 1520 µM; IC50 [6]: 1940 µM; Drug metabolism [25]: metabolite_detected; Activity [26]: 0%; Drug metabolism [23]: metabolite_detected; Activity [8]: 0.17 mL; inhibition in vivo at 3 mg/kg [9]: 50%; Activity [20]: 0.95 mL; Activity [11]: 0.22 mL; Drug metabolism [18]: metabolite_detected; Drug metabolism [27]: metabolite_detected; inhibition in vivo at 10 mg/kg [12]: 75%; Drug metabolism [28]: metabolite_notdetected; Activity [13]: 0.47 mL; Activity [21]: 0.41 mL; Activity [17]: 7%; Activity [15]: 0.24 mL; inhibition in vivo at 3 mg/kg [22]: 62%
CCOC(=O)C(=O)Nc1ccccc(-c2ccccc2)c1=O | 0 | 72 |  | 57 | 
